Experiments:
[1] = Selectivity index, ratio of TC50 for MDCK cells to IC50 for Influenza A virus (A/95-359) infected in MDCK cells; type: toxicity, cell-based; settings: dog, read-out: Selectivity Index
How it was run: (§1)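 MDCK cells (2.5 × 10^4/well) seeded 24 h, PBS-washed, infected with influenza A/95-359 at 100 TCID50 for 2 h, then exposed to graded compound concentrations until control CPE reached 4+. IC50 = minimal concentration inhibiting 50% of CPE (Reed and Muench); triplicate, at least three separate experiments. […] SI = TC50/IC50.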

[2] = Selectivity index, ratio of TC50 for African green monkey Vero cells to IC50 for Herpes simplex virus-1 F VR 733 infected in African green monkey Vero cells; type: toxicity; settings: read-out: Selectivity Index
How it was run: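 Vero cells (2.5 × 10^4/well) seeded 24 h, medium removed, infected with HSV-1 at 100 TCID50 for 2 h, then graded compound concentrations added until control CPE reached 4+. IC50 = minimal concentration inhibiting 50% CPE (Reed and Muench); triplicate, at least three separate experiments. […] SI = TC50/IC50.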

Coxsackievirus B3 = assay: Antiviral activity against Coxsackievirus B3 infected in African green monkey Vero cells assessed as inhibition of virus-induced cytopathic effect; type: functional; settings: Enterovirus B
How it was run: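 Vero monolayers were infected with Cox B3 at 100 TCID50 and allowed 2 h adsorption at 37 °C. They were then washed with PBS and kept at 37 °C in MEM with 2% FBS, with or without graded concentrations of test compounds. Read-out was CPE.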

[3] = Cytotoxicity against African green monkey Vero cells assessed as growth inhibition after 48 hrs; type: cell-based; settings: chlorocebus sabaeus, read-out: TC50
How it was run: (§2)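 Vero or MDCK cells (2.5 × 10^4/well) were seeded for 24 h, then exposed to graded compound concentrations. After 48 h at 37 °C and 5% CO2, cytotoxicity was scored by CPE. TC50 was calculated by Reed and Muench analysis.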

[4] = Cytotoxicity against MDCK cells assessed as growth inhibition after 48 hrs; type: cell-based, Canis lupus familiaris; settings: dog, read-out: TC50; how it was run: as §2
Human alphaherpesvirus 1 = assay: Antiviral activity against Herpes simplex virus-1 F VR 733 infected in African green monkey Vero cells assessed as inhibition of virus-induced cytopathic effect; type: functional; settings: Human alphaherpesvirus 1, Strain F ATCC VR 733, Vero
How it was run: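 Vero cells (2.5 × 10^4/well) were seeded for 24 h, then the medium was removed. Cells were infected with HSV-1 at 100 TCID50 for 2 h, then given graded compound concentrations. Incubation continued until control CPE reached 4+. Runs were in triplicate, repeated at least three times. IC50 is the minimal concentration inhibiting 50% of CPE, by Reed and Muench.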

[5] = Selectivity index, ratio of TC50 for African green monkey Vero cells to IC50 for Coxsackievirus B3 infected in African green monkey Vero cells; type: toxicity; settings: read-out: Selectivity Index
How it was run: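 Vero monolayers infected with 100 TCID50 Coxsackie B3 virus, 2 h adsorption at 37 °C, PBS-washed, then held in MEM plus 2% FBS at 37 °C with graded compound concentrations. […] SI = TC50/IC50.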

Influenza A virus = assay: Antiviral activity against Influenza A virus A/95-359 infected in MDCK cells assessed as inhibition of virus-induced cytopathic effect; type: functional, cell-based; settings: A/95-359, MDCK; how it was run: as §1

Structure (SMILES) | selectivity ratio [1] | selectivity ratio [2] | IC50 (Coxsackievirus B3) [µM] | CC50 at 48 h [3] [µM] | CC50 at 48 h [4] [µM] | IC50 (Human alphaherpesvirus 1) [µM] | selectivity ratio [5] | IC50 (Influenza A virus) [µM]
C[C@H](CC[C@H](O)C(C)(C)O)[C@H]1CC[C@@]2(C(=O)O)[C@@H]3CCC4=C(CC[C@@H](O)C4(C)C)C[C@H]3CC[C@]12C | 4 | 5.2 | 4.8 | 48.1 to 57.7 | 19.3 | 11.1 | 10 | 4.8
C[C@H](CCC(=O)C(C)(C)O)[C@H]1CC[C@@]2(C(=O)O)[C@@H]3CCC4=C(CC[C@@H](O)C4(C)C)C[C@H]3CC[C@]12C | 3 | 4.3 | 2.1 | 16 | 6.4 | 3.7 | 7.6 | 2.1
C[C@H](CCC(=O)C(C)(C)O)[C@H]1CC[C@@]2(C(=O)O)[C@@H]3CCC4=C(CC[C@@H](O[C@@H]5O[C@H](CO)[C@@H](O)[C@H](O)[C@H]5O)C4(C)C)C[C@H]3CC[C@]12C |  | 2.1 | 11.1 | 23.1 | 33.3 | 11.1 | 2.1 | > 11.1
C[C@H](CC[C@H](O)C(C)(C)O)[C@H]1CC[C@@]2(C(=O)O)C3=C(CC[C@]12C)[C@@]1(C)CC[C@@H](O)C(C)(C)[C@@H]1CC3 | 4.3 | 7.6 | 4.8 | 16 to 19.3 | 16 | 2.1 | 4 | 3.7
CC(=O)OC[C@H]1O[C@@H](O[C@@H]2CC[C@]3(C)C4=C(CC[C@H]3C2(C)C)[C@]2(C(=O)O)CC[C@H]([C@H](C)CC[C@H](O)C(C)(C)O)[C@@]2(C)CC4)[C@H](O)[C@@H](O)[C@@H]1O | 1.7 | 3 | 11.1 | 19.3 | 19.3 | 6.4 | 1.7 | 11.1
Cc1cc(CCCOc2c(C)cc(-c3noc(C(F)(F)F)n3)cc2C)on1 [PLECONARIL] |  |  | 0.001 | 15.4 |  |  | 15400 | 
NC(=O)c1ncn([C@@H]2O[C@H](CO)[C@@H](O)[C@H]2O)n1 [RIBAVIRIN] | 895 |  | 292 |  | 1160 |  | 6.8 | 1.3
